Screening data from PubChem BioAssay.
ABCB6 inh 2: human ABCB6 transporter inhibition | Q9NP58 | K562-ABCB6 porphyrin accumulation, flow cytometry, 1 h; stronger effect = lower value | fluorescence ratio to DMSO, % at 10 µM | actives 0.19% (n = 360,000) | AID 602162;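 active means fluorescence ratio to DMSO below 75%, the collection mean minus 3 SD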;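 further: signal is porphyrin accumulated inside mitochondria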
Target sequence (Q9NP58 whole entry, looked up): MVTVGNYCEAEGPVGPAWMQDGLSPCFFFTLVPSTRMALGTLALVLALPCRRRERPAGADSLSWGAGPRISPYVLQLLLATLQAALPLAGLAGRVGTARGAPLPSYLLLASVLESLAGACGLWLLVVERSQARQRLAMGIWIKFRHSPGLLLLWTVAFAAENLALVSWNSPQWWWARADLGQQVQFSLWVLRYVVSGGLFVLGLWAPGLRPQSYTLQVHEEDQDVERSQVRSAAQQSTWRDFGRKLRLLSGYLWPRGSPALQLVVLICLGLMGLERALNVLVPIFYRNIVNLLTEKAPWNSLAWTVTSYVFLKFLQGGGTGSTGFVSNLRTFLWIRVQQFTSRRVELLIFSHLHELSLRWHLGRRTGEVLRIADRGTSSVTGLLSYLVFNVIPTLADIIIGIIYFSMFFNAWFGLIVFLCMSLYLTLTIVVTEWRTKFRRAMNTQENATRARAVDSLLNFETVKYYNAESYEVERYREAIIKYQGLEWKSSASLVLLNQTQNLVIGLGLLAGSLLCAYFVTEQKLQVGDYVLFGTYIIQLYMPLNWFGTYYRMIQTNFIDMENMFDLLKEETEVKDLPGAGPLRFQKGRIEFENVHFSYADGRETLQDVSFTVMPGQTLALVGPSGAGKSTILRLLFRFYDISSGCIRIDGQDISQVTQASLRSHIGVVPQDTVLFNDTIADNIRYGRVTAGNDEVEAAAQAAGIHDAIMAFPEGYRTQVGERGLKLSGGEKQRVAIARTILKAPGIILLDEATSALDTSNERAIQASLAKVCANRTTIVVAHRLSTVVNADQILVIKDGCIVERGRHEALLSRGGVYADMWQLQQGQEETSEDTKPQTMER
Arr AP2 block: inhibitors of human beta-arrestin and AP2 interaction; FITC-arrestin peptide / GST-AP2 beads, flow cytometry; AP2 beta2 appendage carries R879A mutation; actives 0.31% (n = 340,000); AID 504490; inhibition, % at 10 µM;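 active means inhibition above a set limit, near 3 SD of compounds lacking own fluorescence, cut at about 54% in these data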
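Material – AP2 appendage R879A on GSH beads · Buffer or medium – PBS with 0.05% Tween 20 and 0.1% BSA · Probe or stimulus – fluorescein-tagged arrestin peptide at 50 nM final · Incubation – compound with beads 12 min RT, then probe 1 h RT · Detection – high-throughput flow cytometry of beads, ex 488, em 535 nm · Evaluation – percent response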
PG9 Ab binder: binds the HIV-1 gp120 antibody PG9; inhibition, % at 6.7 µM; TR-FRET gp120-PG9 antibody binding; AID 624416; actives 0.43% (n = 360,000); in the data active means inhibition above about 8.5%
iPSC survival up: enhancers of human iPSC single-cell survival; hiPSC single-cell survival, ATPlite luminescence; 100% = ROCK inhibitor wells, 0% = DMSO; survival enhancement, % at 20 µM; actives 0.044% (n = 360,000); AID 602274; in the data active means survival enhancement above about 18%;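 further: cells exposed to compounds for 16 hours before the ATP read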
PG9 binder conf: PG9 antibody binding, confirmed | shares compounds with PG9 Ab binder | TR-FRET PG9 antibody binding, biochemical | inhibition, % at 6.7 µM | actives 90% (n = 1,500) | AID 651571; in the data active means inhibition above about 9%
PGV04 Ab binding: binds control antibody PGV04 in PG9 binder counter-screen. actives 95% (n = 1,500). shares compounds with PG9 Ab binder. inhibition, % at 6.7 µM. TR-FRET PGV04 antibody-gp120 binding, biochemical. AID 651604; in the data active means inhibition above about 9.5%
PG9 bind DR: small molecules binding HIV-1 gp120 antibody PG9 | shares compounds with PG9 Ab binder | TR-FRET PG9 antibody-gp120 binding inhibition | IC50, µM | 95 tested, under 10 active; in the data active means IC50 below about 10 µM
PGV04 DR counter: PGV04 binding, dose response counter-screen; IC50, µM; actives 20% (n = 95); AID 651937; shares compounds with PG9 Ab binder; TR-FRET binding to control antibody PGV04
PG126 DR counter: binds control antibody PG126 in PG9 counter-screen. shares compounds with PG9 Ab binder. TR-FRET binding to antibody PG126, counterscreen. IC50, µM. actives 20% (n = 95). AID 651939
Large screens that a line does not name were inactive (follow-up assays come after a bar, where shown); ! = not active in a repeat. Only some compounds are listed: those with a hit (about 0.89% of all), similar ones and a draw of the others. Unless noted, no stated cut-off is given here; in the data, active means IC50 below about 9 µM; inactive means the rest.

O=c1c2cc3c(nc2[nH]c(=S)n1-c1ccccc1)CCCC3	PG9 Ab binder 22 | PG9 binder conf 31 | PGV04 Ab binding 34
CCCCC1=CC2=C(c3ccco3)C(=O)C(C)(OC(=O)c3ccc(OC)cc3)C(=O)C2=CN1CCCCO (stereo not given)	PG9 Ab binder 13 | PG9 binder conf 19 | PGV04 Ab binding 24
Cc1ccc2c(c1)c1ccc3c(c1n2C)C(=O)C=CC3=O	none
O=c1c(C(c2ccc(Br)cc2)c2c(O)nc3n(c2=O)CCCS3)c(O)nc2n1CCCS2	none
COc1cccc(CNC(=O)COC(=O)/C(C#N)=C/c2ccc(N(C)C)cc2)c1	PG9 Ab binder 21 | PG9 binder conf 36 | PGV04 Ab binding 51
COC(=O)[C@]12C[C@H](CC(=O)NCc3ccccc3)C(=O)N(Cc3ccccc3)C1=C[C@H](C(C)(C)C)O[C@@H]2C	none (no result: ABCB6 inh 2, Arr AP2 block, iPSC survival up)
Cc1ccc(-c2noc(-c3cccs3)n2)cc1	PG9 Ab binder 8.8 | PG9 binder conf 26 | PGV04 Ab binding 28
Cc1c(Cl)c(-c2n[nH]c(=S)n2-c2ccc(F)cc2)nn1C	PG9 Ab binder 10.4 | PG9 binder conf 11.9 | PGV04 Ab binding 10.8 | PG9 bind DR inactive | PGV04 DR counter inactive | PG126 DR counter inactive
CN1CCc2cccc3c2[C@H]1Cc1ccc(O)c(O)c1-3	PG9 Ab binder 11! | PG9 binder conf 12 | PGV04 Ab binding 15
CCc1cc2ccccc2nc1SCC(=O)Nc1cc(C)on1	PG9 Ab binder 22 | PG9 binder conf 22 | PGV04 Ab binding 30
C=CCN1[C@@H](C)[C@H](c2ccccc2)Oc2cccc(N3CCCC3)c2S1(=O)=O	none (no result: ABCB6 inh 2, Arr AP2 block, iPSC survival up)
CCOC(=O)N[C@H](C(=O)N1CCC[C@H]1C(=O)NC1CCCC1)C1CCCCC1	none (no result: ABCB6 inh 2, Arr AP2 block, iPSC survival up)
O=C(C(=O)N1CCC(CNS(=O)(=O)c2ccccc2OC(F)(F)F)CC1)c1cccs1	none (no result: ABCB6 inh 2, Arr AP2 block, iPSC survival up)
O=C(Nc1ccon1)c1sc2cc(F)ccc2c1Cl	PG9 Ab binder 15 | PG9 binder conf 24 | PGV04 Ab binding 46
CN1OC[C@@H]2CN[C@H](c3ccc(N4CCCCC4)cc3)C[C@@H]21	none (no result: ABCB6 inh 2, Arr AP2 block, iPSC survival up)
CC(C)c1nc(SCC(=O)NC2CCCCC2)c2ccccc2n1	none
Nc1ccc(-c2nc3ccc(-c4nc5ccccc5o4)cc3[nH]2)cc1	PG9 Ab binder 10.3 | PG9 binder conf 10.3 | PGV04 Ab binding 20.5
c1ccc(Nc2nnc(-c3ccc4c(c3)OCO4)o2)cc1	none (no result: ABCB6 inh 2, Arr AP2 block, iPSC survival up)
Cc1cccc(C)c1NC(=O)CSc1cc(C(=O)c2nccn2C)c2ccccc2n1	PG9 Ab binder 14 | PG9 binder conf 41 | PGV04 Ab binding 58
Nn1c(=S)[nH]c2sc3c(c2c1=O)CCCC3	PG9 Ab binder 9.7 | PG9 binder conf 10.1 | PGV04 Ab binding 9.4 | PG9 bind DR inactive | PGV04 DR counter inactive | PG126 DR counter inactive
O=C(C(=O)N1CCN(S(=O)(=O)c2ccccc2)CC1)c1cccc(C(F)(F)F)c1	none (no result: ABCB6 inh 2, Arr AP2 block, iPSC survival up)
COc1ccc(-c2cc(C(F)(F)F)nc(SCC(=O)NCc3cccs3)n2)cc1	PG9 Ab binder 13 | PG9 binder conf inactive | PGV04 Ab binding inactive
COc1cccc(CNC(=O)CCCn2c(=S)[nH]c3cc4c(cc3c2=O)OCO4)c1	PG9 Ab binder 28 | PG9 binder conf 15 | PGV04 Ab binding 23
CCOc1ccccc1C(=O)Nc1cc(=O)n(C)c(=O)n1C	none
O=C(Nc1ccc(F)cc1)c1ccc(COc2ccccc2)cc1	PG9 Ab binder 9.6 | PG9 binder conf 46.4 | PGV04 Ab binding 55.8
COC(=O)[C@]12C[C@H](CC(=O)NCCC(C)C)C(=O)N(Cc3ccc4c(c3)OCO4)C1=C[C@H](COCc1ccccc1)O[C@@H]2C	none (no result: ABCB6 inh 2, Arr AP2 block, iPSC survival up)
S=c1[nH]c2ccccc2n2cccc12	PG9 Ab binder 23.3 | PG9 binder conf 16.7 | PGV04 Ab binding 14.6 | PG9 bind DR inactive | PGV04 DR counter inactive | PG126 DR counter inactive
CC(=O)c1ccc(N2CCN(S(=O)(=O)c3ccc4c(c3)NC(=O)CO4)CC2)cc1	PG9 Ab binder 22.1 | PG9 binder conf 28.4 | PGV04 Ab binding 39.0
Cc1cc(SCC(=O)NCC2CCCO2)nc2ccccc12 (stereo not given)	PG9 Ab binder 12 | PG9 binder conf 17 | PGV04 Ab binding 20
COc1ccc(C)cc1NC(=O)CSc1nnc(-c2ccc(Br)cc2)o1	PG9 Ab binder 11 | PG9 binder conf 19 | PGV04 Ab binding 26
COc1cccc(NC(=O)Cn2cc(C(=O)C3CC3)c3ccccc32)c1	none
Cc1cc(C)c(Cn2c(=O)n(CCCC(=O)NCc3ccco3)c(=O)c3sccc32)c(C)c1	PG9 Ab binder 18.5 | PG9 binder conf 21.3 | PGV04 Ab binding 25.5
O=C(Nc1ccc2ccccc2c1)c1ccc(Cl)cc1	PG9 Ab binder 10 | PG9 binder conf 13 | PGV04 Ab binding 18
O=C(CCn1c(=O)c2ccccc2n(Cc2ccccc2)c1=O)NCc1ccc2c(c1)OCO2	PG9 Ab binder 13 | PG9 binder conf 24 | PGV04 Ab binding 42
Nc1[nH]c(C(=O)c2ccccc2)c(-c2ccc(F)cc2)c1C(=O)c1c[nH]c2ccccc12	none (no result: ABCB6 inh 2, Arr AP2 block, iPSC survival up)
O=c1ccc(-c2ccc(S(=O)(=O)N3CCN(c4ccccc4)CC3)o2)n[nH]1	PG9 Ab binder 25 | PG9 binder conf 43 | PGV04 Ab binding 48
CC[C@@]1(O)C(=O)OCc2c1cc1n(c2=O)Cc2cc3c(CN(C)C)c(O)ccc3nc2-1	PG9 Ab binder 12 | PG9 binder conf 12 | PGV04 Ab binding 20
COc1ccc(-c2cc(-c3ccc(Br)cc3)nc3ncnn23)cc1OC	PG9 Ab binder 13.0 | PG9 binder conf 12.1 | PGV04 Ab binding 20.1
Cc1cc(-c2n[nH]c(=S)n2-c2ccccc2)nn1C	none
COc1ccc(-c2ccc3c(n2)CCCN3S(=O)(=O)c2ccc(C#N)cc2)cc1	none (no result: ABCB6 inh 2, Arr AP2 block, iPSC survival up)
CCCn1c(=O)c(C(=O)NCC2CCCO2)c(O)c2ccccc21 (stereo not given)	PG9 Ab binder 8.6 | PG9 binder conf 11.9 | PGV04 Ab binding 15.5
O=C(O)CCc1ccc(-c2ccc(Br)cc2)o1	PG9 Ab binder 29 | PG9 binder conf 37 | PGV04 Ab binding 45
Cc1cccc(-c2nsc(SCC(=O)Nc3nccs3)n2)c1	PG9 Ab binder 10.1 | PG9 binder conf 9.2 | PGV04 Ab binding 12.3
CC(C)(C)c1nnc(NC(=O)Cc2ccccc2[N+](=O)[O-])s1	none
CCOc1ccc(C(=O)Nc2ccc3c(c2)C(=O)NC3=O)cc1	none
